This note sets out measurements from ChEMBL document CHEMBL4706741, “De Novo Design, Synthesis, and Mechanistic Evaluation of Short Peptides That Mimic Heat Shock Protein 27 Activity” (ACS Med Chem Lett, 2021).

Calls of active or inactive are those of the source. The rule behind the calls is not given here. Where a SMILES comes first, the peptide text is derived from it.

Holding throughout (type): functional
The nature of test [1]: Chaperone like activity at heat-induced citrate synthase aggregation assessed as aggregation at 1.2 uM incubated for 5 mins followed by heat stimulation for 3 mins in 43 degC and measured after 60 mins by fluorimetric analysis (reference value: 100%). The following applies: time 68.0 min. A digest of the protocol:
(§1)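 Thermal aggregation of citrate synthase (150 nM). Peptides were brought to 43 °C in buffer, and CS was added once the temperature had equilibrated. Light scattering at 360 nm was monitored over time. CS with 1% DMSO was set as 100% aggregation, with an Hsp27 (600 nM) chaperone reference run on the same day. Mean ± SEM of at least two or three independent experiments.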

A short description of test [2]: Chaperone like activity at heat-induced citrate synthase aggregation assessed as aggregation at 100 uM incubated for 5 mins followed by heat stimulation for 3 mins in 43 degC and measured after 60 mins by fluorimetric analysis (reference value: 100%). The note with it: time 68.0 min. A digest of the protocol:
as §1

The nature of test [3]: Chaperone like activity at heat-induced citrate synthase aggregation assessed as aggregation incubated for 5 mins followed by heat stimulation for 3 mins in 43 degC and measured after 60 mins by fluorimetric analysis relative to control. The note with it: time 68.0 min. In a few lines:
as §1

A short description of test [4]: Chaperone like activity at heat-induced citrate synthase aggregation assessed as aggregation at 150 uM incubated for 5 mins followed by heat stimulation for 3 mins in 43 degC and measured after 60 mins by fluorimetric analysis (reference value: 100%). The following applies: time 68.0 min. A digest of the protocol:
as §1

Test [5] can be described thus: Chaperone like activity at kappa-casein amyloid formation at 10 to 200 uM measured upto 21 hrs by fluorescence based assay. The note with it: dose 10-200 µM, time hrs <=21.
Test [6] is described as follows: Chaperone like activity at Gdn-Cl/DTT-induced citrate synthase aggregation assessed as aggregation at 200 uM incubated for 5 mins followed by heat stimulation for 3 mins in 43 degC and measured after 60 mins by fluorimetric analysis (reference value: 100%). The note with it: time 68.0 min. In a few lines:
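Citrate synthase (150 nM) unfolded with guanidine chloride and DTT at room temperature, then a small aliquot diluted into refolding buffer with peptide (200 μM) or Hsp27 (600 nM). Aggregation followed by light scattering for 1 h. The 1% DMSO control at 1 h was taken as 100% aggregation. Mean ± SEM of at least two independent experiments.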

Test [7] in a line: Chaperone like activity at heat-induced citrate synthase aggregation assessed as aggregation at 60 uM incubated for 5 mins followed by heat stimulation for 3 mins in 43 degC and measured after 60 mins by fluorimetric analysis (reference value: 100%). The following applies: time 68.0 min. A digest of the protocol: as §1
Test [8] can be described thus: Chaperone like activity at heat-induced citrate synthase aggregation assessed as aggregation at 30 uM incubated for 5 mins followed by heat stimulation for 3 mins in 43 degC and measured after 60 mins by fluorimetric analysis (reference value: 100%). The following applies: time 68.0 min. In a few lines:
as §1

Test [9] can be described thus: Chaperone like activity at heat-induced citrate synthase aggregation assessed as aggregation at 200 uM incubated for 5 mins followed by heat stimulation for 3 mins in 43 degC and measured after 60 mins by fluorimetric analysis (reference value: 100%). The following applies: time 68.0 min. In a few lines: as §1
Test [10] can be described thus: Chaperone like activity at heat-induced citrate synthase aggregation assessed as aggregation at 0.6 uM incubated for 5 mins followed by heat stimulation for 3 mins in 43 degC and measured after 60 mins by fluorimetric analysis (reference value: 100%). The following applies: time 68.0 min. In a few lines:
as §1

A short description of test [11]: Chaperone like activity at kappa-casein amyloid formation at 200 uM measured upto 21 hrs by fluorescence based assay. The note with it: time hrs <=21.

Regarding `N[C@@H](CO)C(=O)N[C@@H](Cc1c[nH]c2ccccc12)C(=O)N[C@@H](CC(=O)O)C(=O)N1CCC[C@H]1C(=O)N[C@@H](Cc1ccccc1)C(=O)O`, the Activity in [1] is 75%; in test [2], 23%; in test [3], “Dose-dependent effect”; in [4] it was 15%; in test [6] it was 63%; in test [7], 63%. The Activity in test [8] is 73%; in test [9], 46%; in test [10] it was 92%. For the same compound, the outcome in test [5] was inactive.

In the case of `N[C@H](CO)C(=O)N[C@H](Cc1c[nH]c2ccccc12)C(=O)N[C@H](CC(=O)O)C(=O)N1CCC[C@@H]1C(=O)N[C@H](Cc1ccccc1)C(=O)O`, the Activity in test [9] turned out to be 90%.

Regarding `N[C@@H](Cc1c[nH]c2ccccc12)C(=O)N[C@@H](CC(=O)O)C(=O)N1CCC[C@H]1C(=O)N[C@@H](Cc1ccccc1)C(=O)O` (H-WDPF-OH), in test [9], the Activity was determined as 115%.

As for H-AWDPF-OH, the Activity in [9] stood at 96%.

Take H-DWDPF-OH: in test [9], the Activity was determined as 110%.

As to H-GPSWDPFRDW-OH, the Activity entry in [3] was “Dose-dependent effect”; in [9], 46%. In test [11], the result was inactive.

Consider H-SADPF-OH, for which the Activity in [9] was determined as 86%.

Turning to H-SWAPF-OH, the Activity in test [9] amounted to 81%.

As to H-SWDAF-OH, the Activity in [9] is 80%.

Take H-SWDPA-OH: in [9], the Activity came out at 78%.

For H-SWDPFR-OH, the Activity in test [9] came to 96%.

For H-SWDPFRD-OH, the Activity in test [6] came out at 52%; in [9], 57%.

For the compound H-SWDPFRDW-OH, the Activity entry in [3] was “Dose-dependent effect”; in test [6], 0%; in test [9], 13%.

For H-WDPFR-OH, the Activity in test [9] was determined as 98%.
